Tests used:
[1] = biological target: T1, Alpha-1B adrenergic receptor (Homo sapiens, UniProt P35368); experiment: Displacement of [3H]prazosin from human cloned Alpha-1B adrenergic receptor
T1 sequence (P35368 whole entry): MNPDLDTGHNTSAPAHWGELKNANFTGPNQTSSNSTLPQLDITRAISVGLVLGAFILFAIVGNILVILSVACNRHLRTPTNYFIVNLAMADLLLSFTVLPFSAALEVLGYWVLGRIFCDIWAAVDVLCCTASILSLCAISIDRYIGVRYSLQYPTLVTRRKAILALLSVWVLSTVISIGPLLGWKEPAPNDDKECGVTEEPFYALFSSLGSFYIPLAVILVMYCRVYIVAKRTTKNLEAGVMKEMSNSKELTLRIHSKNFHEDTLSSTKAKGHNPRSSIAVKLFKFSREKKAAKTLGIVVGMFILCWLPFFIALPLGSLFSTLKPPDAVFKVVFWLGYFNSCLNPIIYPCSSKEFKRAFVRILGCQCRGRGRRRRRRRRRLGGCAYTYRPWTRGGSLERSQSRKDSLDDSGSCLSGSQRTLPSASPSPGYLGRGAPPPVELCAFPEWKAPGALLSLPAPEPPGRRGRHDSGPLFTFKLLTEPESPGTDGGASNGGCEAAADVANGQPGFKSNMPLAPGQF
Summary of the method: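 CHO cells stably transfected with each human α1 subtype; 30 μg membrane protein in 50 mM Tris-HCl pH 7.4 with 0.1–0.4 nM [3H]prazosin, 30 min at 25 °C. Competitors 1 pM–10 μM. Nonspecific binding defined with 10 μM phentolamine. Filtration, scintillation counting. Ki by Cheng–Prusoff; 2–3 experiments in triplicate.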

D(2) dopamine receptor = D(2) dopamine receptor (Rattus norvegicus, UniProt P61169); experiment: Displacement of [3H]spiperone from rat brain Dopamine receptor D2
D(2) dopamine receptor, sequence (P61169 whole entry): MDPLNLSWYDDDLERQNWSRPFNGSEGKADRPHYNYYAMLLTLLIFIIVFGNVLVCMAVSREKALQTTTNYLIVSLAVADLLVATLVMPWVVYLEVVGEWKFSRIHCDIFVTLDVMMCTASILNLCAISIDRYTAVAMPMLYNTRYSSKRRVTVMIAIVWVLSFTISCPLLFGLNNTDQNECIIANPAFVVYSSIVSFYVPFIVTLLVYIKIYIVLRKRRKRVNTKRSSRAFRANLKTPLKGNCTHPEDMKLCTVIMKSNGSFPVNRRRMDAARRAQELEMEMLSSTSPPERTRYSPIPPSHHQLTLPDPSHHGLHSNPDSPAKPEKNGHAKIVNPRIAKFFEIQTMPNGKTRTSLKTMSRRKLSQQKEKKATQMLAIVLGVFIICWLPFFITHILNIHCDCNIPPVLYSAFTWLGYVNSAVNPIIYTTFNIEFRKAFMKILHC
Summary of the method: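 Striata from male Sprague–Dawley rats homogenized in Tris-HCl pH 7.4. Buffer held 10 μM pargiline, 0.1% ascorbic acid, 120 mM NaCl, 5 mM KCl, 2 mM CaCl2, 1 mM MgCl2. Incubated with 0.2–0.6 nM [3H]spiperone for 15 min at 37 °C. Nonspecific binding defined with 1 μM (+)-butaclamol. Filtration, scintillation counting. Ki by Cheng–Prusoff.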

[2] = biological target: Serotonin 2 (5-HT2) receptor (Rattus norvegicus, UniProt P30994+P08909+P14842); experiment: Displacement of [3H]ketanserin from rat brain 5-hydroxytryptamine 2 receptor
Summary of the method: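 Rat cerebral cortex membranes (male Sprague–Dawley) in Tris-HCl pH 7.4 with 10 μM pargiline and 0.1% ascorbic acid were incubated 20 min at 37 °C with 0.7–1.3 nM [3H]ketanserin (5-HT2A). Nonspecific binding was defined by 2 μM ketanserin. Bound label was counted after filtration, and Ki was derived by Cheng–Prusoff.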

[3] = biological target: T2, Adrenergic receptor alpha-2 (Rattus norvegicus, UniProt P22086+P19328+P22909); experiment: Displacement of [3H]rauwolscine from rat brain Alpha-2 adrenergic receptor
T2 sequence (P22086 whole entry): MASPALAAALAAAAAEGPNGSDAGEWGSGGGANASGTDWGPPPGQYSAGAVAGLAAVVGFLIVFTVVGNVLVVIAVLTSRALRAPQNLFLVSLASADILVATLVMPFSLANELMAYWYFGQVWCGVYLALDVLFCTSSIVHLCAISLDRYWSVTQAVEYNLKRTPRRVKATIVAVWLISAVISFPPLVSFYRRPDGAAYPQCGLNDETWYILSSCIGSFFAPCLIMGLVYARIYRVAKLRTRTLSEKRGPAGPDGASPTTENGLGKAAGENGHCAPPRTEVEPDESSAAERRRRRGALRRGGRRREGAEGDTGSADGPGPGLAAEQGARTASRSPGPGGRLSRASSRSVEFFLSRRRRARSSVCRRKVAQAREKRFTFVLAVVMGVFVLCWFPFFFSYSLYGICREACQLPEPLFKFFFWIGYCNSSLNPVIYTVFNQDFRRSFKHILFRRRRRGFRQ
T2 sequence (P19328 whole entry): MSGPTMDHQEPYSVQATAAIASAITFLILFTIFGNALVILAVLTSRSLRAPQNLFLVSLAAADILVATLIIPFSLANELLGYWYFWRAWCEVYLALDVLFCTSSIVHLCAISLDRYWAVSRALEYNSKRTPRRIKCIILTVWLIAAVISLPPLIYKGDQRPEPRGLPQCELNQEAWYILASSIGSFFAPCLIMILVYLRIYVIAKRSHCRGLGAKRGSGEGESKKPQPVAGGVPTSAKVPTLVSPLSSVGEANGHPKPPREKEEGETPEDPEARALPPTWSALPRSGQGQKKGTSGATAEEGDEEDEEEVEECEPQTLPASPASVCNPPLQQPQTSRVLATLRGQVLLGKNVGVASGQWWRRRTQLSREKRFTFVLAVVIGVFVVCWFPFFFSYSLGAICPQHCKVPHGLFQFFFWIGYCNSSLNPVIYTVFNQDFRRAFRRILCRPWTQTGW
T2 sequence (P22909 whole entry): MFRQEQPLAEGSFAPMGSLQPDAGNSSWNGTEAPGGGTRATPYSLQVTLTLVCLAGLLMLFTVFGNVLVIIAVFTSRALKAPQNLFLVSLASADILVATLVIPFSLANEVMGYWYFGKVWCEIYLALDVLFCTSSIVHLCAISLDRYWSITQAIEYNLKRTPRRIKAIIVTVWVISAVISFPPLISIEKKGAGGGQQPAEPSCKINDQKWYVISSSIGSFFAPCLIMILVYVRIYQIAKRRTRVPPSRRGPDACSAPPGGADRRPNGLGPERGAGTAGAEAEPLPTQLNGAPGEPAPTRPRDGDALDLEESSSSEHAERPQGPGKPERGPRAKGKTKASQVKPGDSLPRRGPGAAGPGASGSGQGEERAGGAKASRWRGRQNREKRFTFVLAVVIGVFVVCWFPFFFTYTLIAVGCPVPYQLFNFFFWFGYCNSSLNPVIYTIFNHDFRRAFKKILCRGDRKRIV
Summary of the method: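 Rat cerebral cortex membranes (male Sprague–Dawley) were washed in Tris-HCl pH 7.4 and resuspended with 10 μM pargiline and 0.1% ascorbic acid. They were incubated 30 min at 25 °C with 0.5–1.5 nM [3H]rauwolscine. Nonspecific binding was taken with 10 μM phentolamine. Filtration and scintillation counting followed, and Ki was obtained by Cheng–Prusoff.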

[4] = biological target: T3, 5-hydroxytryptamine receptor 1A (Homo sapiens) (UniProt P08908); conditions: HeLa
T3 sequence (whole entry): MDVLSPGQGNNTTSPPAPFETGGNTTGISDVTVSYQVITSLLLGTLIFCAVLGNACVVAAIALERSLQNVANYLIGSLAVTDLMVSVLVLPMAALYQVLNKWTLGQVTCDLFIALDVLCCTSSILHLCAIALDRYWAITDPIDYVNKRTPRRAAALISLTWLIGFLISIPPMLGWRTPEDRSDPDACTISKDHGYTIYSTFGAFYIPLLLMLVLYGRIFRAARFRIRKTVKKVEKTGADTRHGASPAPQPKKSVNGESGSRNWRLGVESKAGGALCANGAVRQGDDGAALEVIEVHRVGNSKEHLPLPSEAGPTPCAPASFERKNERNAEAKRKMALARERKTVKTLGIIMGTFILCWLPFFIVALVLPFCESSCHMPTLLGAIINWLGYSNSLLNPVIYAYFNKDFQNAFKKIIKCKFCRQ

[5] = biological target: T4, Alpha-1B adrenergic receptor (Rattus norvegicus) (UniProt P15823); experiment: Antagonism of Alpha-1B adrenergic receptor subtype (-)-phenylephrine-induced contraction of rat spleen; type: functional, tissue-based
T4 sequence (whole entry): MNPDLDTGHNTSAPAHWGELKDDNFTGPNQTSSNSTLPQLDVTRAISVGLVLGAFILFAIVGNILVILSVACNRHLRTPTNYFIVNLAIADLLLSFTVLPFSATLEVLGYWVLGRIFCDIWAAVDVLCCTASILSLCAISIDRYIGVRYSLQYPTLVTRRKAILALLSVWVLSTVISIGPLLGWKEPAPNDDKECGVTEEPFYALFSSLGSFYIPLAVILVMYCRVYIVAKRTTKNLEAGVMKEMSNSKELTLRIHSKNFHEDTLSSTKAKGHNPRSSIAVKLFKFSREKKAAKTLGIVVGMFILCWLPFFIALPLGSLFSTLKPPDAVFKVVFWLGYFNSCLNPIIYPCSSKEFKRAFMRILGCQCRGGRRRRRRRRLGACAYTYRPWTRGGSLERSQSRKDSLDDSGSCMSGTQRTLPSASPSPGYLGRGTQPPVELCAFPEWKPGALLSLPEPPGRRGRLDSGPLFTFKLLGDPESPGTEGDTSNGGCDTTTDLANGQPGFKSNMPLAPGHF
Summary of the method: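 Rat spleen, isometric cumulative (–)-phenylephrine curves at 30-min intervals; first discarded, second taken as control. Antagonist was equilibrated 30 min before the next curve.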

[6] = biological target: T3, 5-hydroxytryptamine receptor 1A (Homo sapiens); conditions: HeLa; remark: listed apart in the source

Row | Structure (SMILES) | Log Ki [2] | Log Ki [3] | pD2 [4] | other results
1 | CCCN(CCC)C1CCc2cccc(O)c2C1 (stereo unspecified) [8-OH-DPAT] | < -6 | -6.08 |  | Ki [1]: > 1000 nM; Log Ki (D(2) dopamine receptor): < -6
2 | NCCc1c[nH]c2ccc(O)cc12 |  |  | 7.3 | 
3 | COc1ccccc1N1CCN(CCN2C(=O)CC3(CCCC3)CC2=O)CC1 [BMY-7378] | -6.31 | -5.93 |  | pKb [5]: 7.55; Ki (D(2) dopamine receptor): 49 nM; pD2 [6]: 9.27
4 | NCCc1c[nH]c2ccc(C(N)=O)cc12 |  |  | 8.45 | 
